These results are taken from ChEMBL document CHEMBL5376019, “Design, synthesis and evaluation of 2-phenylpyrimidine derivatives as novel antifungal agents targeting CYP51” (RSC Med Chem, 2024).

One data set concerns Cryptococcus neoformans. The data set is described as follows: Antifungal activity against Cryptococcus neoformans CGMCC 2.3161 assessed as fungal growth inhibition. In kind it is functional. The gist of the method:
(§1)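 Broth microdilution per NCCLS M27-A3, with fluconazole as positive control. Assay medium was RPMI 1640 buffered with MOPS. Inocula were diluted to 1–5 × 10^3 CFU mL−1 and seeded in 96-well plates. Compounds were dissolved in DMSO and serially diluted in the growth medium. MIC was the read-out.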

Another data set has as its system MDA-MB-231. Nature of the data set: Cytotoxicity against human MDA-MB-231 cells assessed as reduction in cell viability at 32 uM incubated for 24 hrs by CCK-8 assay. In kind it is toxicity, cell-based. The settings on record: mda-mb-231, 24 h. In outline:
(§2)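 Cells from ATCC were grown in RPMI-1640 or DMEM with 10% FBS and 1% penicillin/streptomycin. They were seeded at 5 × 10^4 cells/well and allowed to adhere overnight at 37 °C, 5% CO2, with at least 6 replicates per group. Compounds were applied at 2–64 μM for 24 h; medium-only wells served as control. Viability was measured by CCK-8 absorbance at 450 nm.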

Data set [1] concerns Candida albicans. Nature of the data set: Antifungal activity against Candida albicans CPCC400616 assessed as fungal growth inhibition. In kind it is functional. The gist of the method: as §1
A further data set relates to Candida parapsilosis. The data set is described as follows: Antifungal activity against Candida parapsilosis GIM 2.190 assessed as fungal growth inhibition. It counts as functional. The conditions noted are these: Lodderomyces parapsilosis. In outline:
as §1

The next data set concerns L929. Nature of the data set: Cytotoxicity against mouse L929 cells assessed as reduction in cell viability at 32 uM incubated for 24 hrs by CCK-8 assay. It counts as toxicity, cell-based. The settings on record: l929, 24 h. The gist of the method:
as §2
(Tetrazolium assays rely on reduction of a dye to a coloured formazan, in cell work by metabolically active cells.)

For a further data set, the system named is Candida tropicalis. The data set is described as follows: Antifungal activity against Candida tropicalis CGMCC 2.3739 assessed as fungal growth inhibition. In kind it is functional. In outline:
as §1

The test system of a further data set is Nakaseomyces glabratus. The data set is described as follows: Antifungal activity against clinical isolate Candida glabrata assessed as fungal growth inhibition. It counts as functional. The gist of the method:
as §1

Data set [2] has as its system Candida albicans. The data set is described as follows: Antifungal activity against Candida albicans ATCC SC5314 assessed as fungal growth inhibition. It counts as functional. In outline:
as §1

For the next data set, the system named is Pichia kudriavzevii. The data set is described as follows: Antifungal activity against Pichia kudriavzevii GIM 2.1 assessed as fungal growth inhibition. In kind it is functional. The gist of the method:
as §1

A further data set has as its system DU-145. The data set is described as follows: Cytotoxicity against human DU-145 cells assessed as reduction in cell viability at 32 uM incubated for 24 hrs by CCK-8 assay. The settings on record: du-145, 24 h. It counts as toxicity, cell-based. In outline: as §2
Data set [3] in a line: Metabolic stability in human liver microsomes assessed as intrinsic clearance measured upto 60 min by LC-MS/MS analysis. In kind it is ADME, Microsome. The conditions noted are these: 1 h. In outline: (§3)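 Human liver microsomes were diluted to 0.59 mg mL−1 in 100 mM potassium phosphate buffer and prewarmed 10 min at 37 °C. Compound was added from a 100 μM working solution. Incubation was 60 min at 37 °C with NADPH, alongside a no-cofactor control. Samples taken at 5, 15, 30, 45 and 60 min were quenched in acetonitrile containing tolbutamide and labetalol, centrifuged, and analysed by LC-MS/MS.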
On the technique in general: Liver microsomes are a subcellular fraction often used to study metabolism.

The nature of data set [4]: Metabolic stability in human liver microsomes assessed as remaining measured upto 60 min by LC-MS/MS analysis. It counts as ADME, Microsome. The settings on record: read-out: Stability. The gist of the method: as §3
The target of the next data set is CYP2C9 (Homo sapiens, UniProt P11712). Nature of the data set: Inhibition of CYP2C9 in human liver microsomes using diclofenac as substrate at 10 uM incubated for 10 min by LC-MS/MS analysis relative to control. The settings on record: probe diclofenac. It counts as ADME, Microsome. The gist of the method: (§4)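 Human liver microsomes (0.253 mg mL−1) were used with probe substrates: phenacetin 90 μM (1A2), diclofenac 8 μM (2C9), S-mephenytoin 20 μM (2C19), dextromethorphan 4 μM (2D6), and midazolam 2 μM plus testosterone 50 μM (3A4). Test compound was at 10 μM. Mixtures were preincubated 5 min at 37 °C, then started with an NADPH regenerating system and run 10 min at 37 °C. Reactions were stopped with internal standard and supernatant analysed by LC-MS/MS. Isoform-selective inhibitors at 10 μM served as positive controls.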
Chain of CYP2C9 (P11712 whole entry, canonical isoform): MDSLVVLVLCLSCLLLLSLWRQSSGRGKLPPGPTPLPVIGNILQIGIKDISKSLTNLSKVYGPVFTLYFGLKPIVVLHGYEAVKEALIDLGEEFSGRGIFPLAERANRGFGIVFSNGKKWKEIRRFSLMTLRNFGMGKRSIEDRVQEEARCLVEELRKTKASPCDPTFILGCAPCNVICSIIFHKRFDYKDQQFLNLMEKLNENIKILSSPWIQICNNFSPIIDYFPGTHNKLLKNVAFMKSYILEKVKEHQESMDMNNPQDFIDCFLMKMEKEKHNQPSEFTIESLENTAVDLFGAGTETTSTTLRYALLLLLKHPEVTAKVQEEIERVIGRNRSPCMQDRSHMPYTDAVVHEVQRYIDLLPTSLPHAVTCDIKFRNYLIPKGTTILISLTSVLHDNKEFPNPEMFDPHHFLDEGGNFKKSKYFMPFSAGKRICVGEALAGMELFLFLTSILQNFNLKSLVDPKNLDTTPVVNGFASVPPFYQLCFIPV

The target of the next data set is CYP2D6 (Homo sapiens, UniProt P10635). Nature of the data set: Inhibition of CYP2D6 in human liver microsomes using dextromethorphan as substrate at 10 uM incubated for 10 min by LC-MS/MS analysis relative to control. It counts as ADME, Microsome. The conditions noted are these: probe dextromethorphan. The gist of the method:
as §4

The target in another data set is CYP3A4 (Homo sapiens, UniProt P08684). Nature of the data set: Inhibition of CYP3A4 in human liver microsomes using midazolam and testosterone as substrates at 10 uM incubated for 10 min by LC-MS/MS analysis relative to control. It counts as ADME, Microsome. The conditions noted are these: probe midazolam and testosterone. The gist of the method: as §4
Chain of CYP3A4 (P08684 whole entry): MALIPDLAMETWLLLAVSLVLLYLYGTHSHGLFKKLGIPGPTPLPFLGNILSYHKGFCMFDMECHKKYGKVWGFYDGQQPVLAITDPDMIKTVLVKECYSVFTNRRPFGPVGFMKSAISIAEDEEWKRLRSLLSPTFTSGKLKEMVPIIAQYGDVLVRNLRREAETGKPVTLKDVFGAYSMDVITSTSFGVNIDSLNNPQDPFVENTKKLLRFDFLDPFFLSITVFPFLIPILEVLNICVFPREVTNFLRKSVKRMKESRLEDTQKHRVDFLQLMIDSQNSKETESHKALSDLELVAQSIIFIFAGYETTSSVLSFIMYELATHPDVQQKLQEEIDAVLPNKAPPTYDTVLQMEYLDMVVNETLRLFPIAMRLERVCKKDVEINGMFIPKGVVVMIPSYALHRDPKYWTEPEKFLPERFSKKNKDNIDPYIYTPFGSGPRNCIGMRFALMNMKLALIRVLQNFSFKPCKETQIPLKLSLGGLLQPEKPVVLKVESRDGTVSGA
Data set [5] can be described thus: Metabolic stability in human liver microsomes assessed as half life measured upto 60 min by LC-MS/MS analysis. It counts as ADME, Microsome. The gist of the method:
as §3

The target of the next data set is T1, CYP1A2 (Homo sapiens, UniProt P05177).
T1 sequence (P05177 whole entry): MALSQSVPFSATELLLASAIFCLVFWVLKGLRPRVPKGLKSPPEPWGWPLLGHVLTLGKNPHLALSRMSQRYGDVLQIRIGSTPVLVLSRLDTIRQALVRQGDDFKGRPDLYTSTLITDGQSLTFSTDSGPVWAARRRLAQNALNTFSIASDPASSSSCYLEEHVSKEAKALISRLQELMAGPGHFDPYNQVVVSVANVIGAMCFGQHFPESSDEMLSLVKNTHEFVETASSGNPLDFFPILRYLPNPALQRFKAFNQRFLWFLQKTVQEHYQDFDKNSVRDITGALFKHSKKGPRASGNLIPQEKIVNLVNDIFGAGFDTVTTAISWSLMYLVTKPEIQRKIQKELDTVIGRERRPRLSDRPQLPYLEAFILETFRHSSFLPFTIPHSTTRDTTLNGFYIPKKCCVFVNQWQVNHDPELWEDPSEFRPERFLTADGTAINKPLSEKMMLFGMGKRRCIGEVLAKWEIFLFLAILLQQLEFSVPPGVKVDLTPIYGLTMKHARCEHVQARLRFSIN
The data set is described as follows: Inhibition of CYP1A2 in human liver microsomes using phenacetin as substrate at 10 uM incubated for 10 min by LC-MS/MS analysis relative to control. In kind it is ADME, Microsome. The settings on record: probe phenacetin. In outline:
as §4

For the next data set, the target named is CYP2C19 (Homo sapiens, UniProt P33261). Nature of the data set: Inhibition of CYP2C19 in human liver microsomes using S-mephenytoin as substrate at 10 uM incubated for 10 min by LC-MS/MS analysis relative to control. In kind it is ADME, Microsome. The settings on record: probe S-mephenytoin. In outline: as §4
Chain of CYP2C19 (P33261 whole entry): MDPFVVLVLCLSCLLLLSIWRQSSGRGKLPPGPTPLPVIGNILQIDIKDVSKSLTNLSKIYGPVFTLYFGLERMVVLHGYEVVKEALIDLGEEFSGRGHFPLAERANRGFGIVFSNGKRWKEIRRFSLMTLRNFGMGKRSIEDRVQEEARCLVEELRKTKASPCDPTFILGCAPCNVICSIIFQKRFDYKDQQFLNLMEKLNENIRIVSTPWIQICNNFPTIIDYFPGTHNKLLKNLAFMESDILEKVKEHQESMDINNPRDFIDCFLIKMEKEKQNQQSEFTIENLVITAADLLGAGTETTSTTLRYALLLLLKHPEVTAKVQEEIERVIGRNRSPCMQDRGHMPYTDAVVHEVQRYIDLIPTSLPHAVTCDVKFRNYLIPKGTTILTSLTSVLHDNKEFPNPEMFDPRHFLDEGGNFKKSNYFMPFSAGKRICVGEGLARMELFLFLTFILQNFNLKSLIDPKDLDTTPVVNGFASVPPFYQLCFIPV

Values after ≈ are worked out from the molar mass of the structure shown.

Chain of CYP2D6 (P10635 whole entry): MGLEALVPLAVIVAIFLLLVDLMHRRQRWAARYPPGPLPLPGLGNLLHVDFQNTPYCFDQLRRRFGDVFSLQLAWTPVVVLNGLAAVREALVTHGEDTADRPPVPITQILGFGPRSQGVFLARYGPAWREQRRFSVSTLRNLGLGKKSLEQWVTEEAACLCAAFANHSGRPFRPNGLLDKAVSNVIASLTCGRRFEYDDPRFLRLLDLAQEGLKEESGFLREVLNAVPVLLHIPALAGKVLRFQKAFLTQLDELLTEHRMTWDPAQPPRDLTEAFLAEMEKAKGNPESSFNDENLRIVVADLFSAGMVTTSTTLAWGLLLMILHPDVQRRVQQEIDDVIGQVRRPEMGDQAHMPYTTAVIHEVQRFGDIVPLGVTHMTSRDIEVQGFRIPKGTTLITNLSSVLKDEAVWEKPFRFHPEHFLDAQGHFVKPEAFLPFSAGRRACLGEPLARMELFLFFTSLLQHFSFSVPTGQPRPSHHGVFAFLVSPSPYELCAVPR

The term MIC denotes the least concentration at which growth counts as inhibited. Turning to `Cc1ccc(C(=O)C(Cn2ccnc2)NC(=O)c2cnc(-c3cccc(F)c3)nc2)cc1` (racemic), the MIC worked out at 64 µg/mL (≈ 149 µM) in the data set with Cryptococcus neoformans; 4 µg/mL (≈ 9.31 µM) with Candida albicans [1]; 4 µg/mL (≈ 9.31 µM) with Candida parapsilosis; 1 µg/mL (≈ 2.33 µM) with Candida tropicalis; 8 µg/mL (≈ 18.6 µM) with Nakaseomyces glabratus; 1 µg/mL (≈ 2.33 µM) in the data set on Candida albicans [2]. Besides, the MIC in the data set with Pichia kudriavzevii came out at 4 µg/mL (≈ 9.31 µM). Further, the Activity result in the data set on MDA-MB-231, in the data set on L929 and in the data set on DU-145 was “Non-Toxic” in each case.
Usually inhibition stands for the percentage by which the read-out fell short of the control. Higher therefore signals strong suppression. By half-life is commonly meant the time in which the quantity being followed falls by half. As to `COc1ccc(C(=O)C(Cn2ccnc2)NC(=O)c2cnc(-c3cccc(F)c3)nc2)cc1` (racemic), in [3], the CLH was 94 µL/min/mg. Besides, the MIC in the data set on Cryptococcus neoformans came to 32 µg/mL (≈ 71.8 µM); in the data set with Candida albicans [1], 1 µg/mL (≈ 2.24 µM); with Candida parapsilosis, 1 µg/mL (≈ 2.24 µM); with Candida tropicalis, 0.25 µg/mL (≈ 0.561 µM); with Nakaseomyces glabratus it was 1 µg/mL (≈ 2.24 µM); in the data set on Candida albicans [2], 0.25 µg/mL (≈ 0.561 µM). For the same compound, the MIC in the data set on Pichia kudriavzevii stood at 1 µg/mL (≈ 2.24 µM). Besides, the Activity result with MDA-MB-231, in the data set on L929 and with DU-145 was “Non-Toxic” each time. For the same compound, the remaining at 1 h in [4] turned out to be 6.33%. The inhibition at 10 min, 10 µM amounted to 89.8% against CYP2C9; 72.3% on CYP2D6; 92.3% against CYP3A4; 38.4% against CYP1A2; 89.4% against CYP2C19. The half-life in [5] stood at 14.8 min.
With `O=C(NC(Cn1ccnc1)C(=O)c1ccccc1)c1cnc(-c2cccc(C(F)(F)F)c2)nc1` (racemic), the minimal inhibitory concentration (MIC) with Cryptococcus neoformans, in the data set with Candida albicans [1], with Candida parapsilosis, in the data set on Candida tropicalis, in the data set with Nakaseomyces glabratus and with Candida albicans [2] was over 64 µg/mL throughout. In addition, the MIC with Pichia kudriavzevii was over 64 µg/mL.
Regarding `CCc1ccc(-c2ncc(C(=O)NC(Cn3ccnc3)C(=O)c3ccccc3)cn2)cc1` (racemic), the MIC in the data set on Cryptococcus neoformans, in the data set on Candida albicans [1], in the data set on Candida parapsilosis, with Candida tropicalis, in the data set with Nakaseomyces glabratus and in the data set with Candida albicans [2] was over 64 µg/mL in each case. Also, the MIC in the data set on Pichia kudriavzevii was over 64 µg/mL.
Consider `O=C(NC(Cn1ccnc1)C(=O)c1ccccc1)c1cnc(-c2cccc(Cl)c2)nc1` (racemic), for which the MIC in the data set with Cryptococcus neoformans, in the data set on Candida albicans [1], with Candida parapsilosis, in the data set with Candida tropicalis, in the data set with Nakaseomyces glabratus and in the data set with Candida albicans [2] was over 64 µg/mL each time. In the data set with Pichia kudriavzevii, the minimum inhibitory concentration (MIC) was over 64 µg/mL.
With `O=C(NC(Cn1ccnc1)C(=O)c1ccc(I)cc1)c1cnc(-c2cccc(F)c2)nc1` (racemic), the minimum inhibitory concentration (MIC) in the data set on Cryptococcus neoformans was over 64 µg/mL; in the data set on Candida albicans [1], 32 µg/mL (≈ 59.1 µM); in the data set with Candida parapsilosis, over 64 µg/mL; with Candida tropicalis, over 64 µg/mL; in the data set with Nakaseomyces glabratus, over 64 µg/mL; with Candida albicans [2], 1 µg/mL (≈ 1.85 µM). In addition, in the data set with Pichia kudriavzevii, the MIC is over 64 µg/mL.
With `Cc1ccc(-c2ncc(C(=O)NC(Cn3ccnc3)C(=O)c3ccccc3)cn2)cc1` (racemic), the minimum inhibitory concentration (MIC) in the data set with Cryptococcus neoformans, in the data set with Candida albicans [1], in the data set on Candida parapsilosis, in the data set with Candida tropicalis, in the data set with Nakaseomyces glabratus and in the data set with Candida albicans [2] was over 64 µg/mL in each case. Besides, in the data set with Pichia kudriavzevii, the MIC is over 64 µg/mL.
Regarding `O=C(NC(Cn1ccnc1)C(=O)c1ccccc1)c1cnc(-c2ccc(Cl)cc2F)nc1` (racemic), the MIC in the data set with Cryptococcus neoformans, in the data set with Candida albicans [1], in the data set on Candida parapsilosis, in the data set on Candida tropicalis, in the data set on Nakaseomyces glabratus and with Candida albicans [2] was over 64 µg/mL each time. For the same compound, the MIC in the data set with Pichia kudriavzevii is over 64 µg/mL.
